In ChEMBL document CHEMBL3407447, “Probing the molecular and structural elements of ligands binding to the active site versus an allosteric pocket of the human farnesyl pyrophosphate synthase” (Bioorg Med Chem Lett, 2015):
Calls of active or inactive are those of the source. No cut-off for these calls is given here.

What was measured:
[1] = biological target: T1, Farnesyl pyrophosphate synthase (Homo sapiens) (UniProt P14324); experiment: Inhibition of human FPPS at 10 uM
T1 sequence (whole entry): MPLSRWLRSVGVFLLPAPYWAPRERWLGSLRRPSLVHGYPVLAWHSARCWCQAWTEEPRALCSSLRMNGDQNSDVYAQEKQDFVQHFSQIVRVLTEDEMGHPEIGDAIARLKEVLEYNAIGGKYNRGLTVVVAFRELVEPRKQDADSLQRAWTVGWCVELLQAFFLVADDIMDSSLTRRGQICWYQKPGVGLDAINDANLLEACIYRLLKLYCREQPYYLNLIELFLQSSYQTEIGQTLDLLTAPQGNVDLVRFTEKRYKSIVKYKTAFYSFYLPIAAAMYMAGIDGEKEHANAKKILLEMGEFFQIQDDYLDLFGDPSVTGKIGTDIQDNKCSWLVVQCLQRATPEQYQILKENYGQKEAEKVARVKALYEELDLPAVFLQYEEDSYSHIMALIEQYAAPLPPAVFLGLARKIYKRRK
In short: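 Single fixed-concentration screen in the human FPPS enzyme inhibition assay, run alongside two known bisphosphonate inhibitors as positive controls.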

[2] = tested on: Rattus norvegicus; experiment: Reduction in hypercalcemia in sc dosed rat; assay type: functional; conditions: read-out: MED
[3] = biological target: T2, Farnesyl pyrophosphate synthase (Homo sapiens, UniProt P14324); experiment: Inhibition of human FPPS
T2 sequence (P14324 whole entry): T1 sequence (whole entry)

Row | Structure (SMILES) | inhibition [1] | minimal effective dose [2] [mg/kg] | IC50 [3] [µM]
1 | Cn1c(NCC(P(=O)(O)O)P(=O)(O)O)nc2ncccc21 | Active |  | 
2 | CC(C)(C)c1[nH]c2ccccc2c1CC(P(=O)(O)O)P(=O)(O)O | Active |  | 
3 | CC(C)C(C)c1[nH]c2ccccc2c1CC(P(=O)(O)O)P(=O)(O)O (centres undefined) | Active |  | 
4 | O=P(O)(O)C(O)(Cc1cnc2ccccn12)P(=O)(O)O [MINODRONIC ACID] |  | 0.03 | 
5 | Cc1[nH]c2ccccc2c1CC(P(=O)(O)O)P(=O)(O)O | Active |  | 
6 | O.O=P(O)(O)C(O)(Cn1ccnc1)P(=O)(O)O [ZOLEDRONIC ACID] |  | 0.03 | 
7 | CC(C)C(C)c1[nH]c2ccc(-c3ccccc3)cc2c1CC(P(=O)(O)O)P(=O)(O)O (centres undefined) | Active |  | 1.1
8 | CC(C)n1cc(CC(P(=O)(O)O)P(=O)(O)O)c2ccccc21 | Active |  | 
9 | Cn1cc(CC(P(=O)(O)O)P(=O)(O)O)c2ccccc21 | Active |  | 
10 | CCn1cc(CC(P(=O)(O)O)P(=O)(O)O)c2ccccc21 | Active |  | 
11 | Cn1c(NCC(P(=O)(O)O)P(=O)(O)O)nc2cccnc21 | inactive |  | 
12 | Cc1c(CC(P(=O)(O)O)P(=O)(O)O)c2ccccc2n1C | Active |  | 
13 | CC(c1[nH]c2ccccc2c1CC(P(=O)(O)O)P(=O)(O)O)C1CCCC1 (centres undefined) | Active |  | 
